Assay results: paper PMC7241432 (ACS infectious diseases, 2019)
Values after ≈ are worked out from the molar mass of the structure shown. Like-named read-outs stand apart in the source and are kept apart here.

Legend:
[1] = Stability / PYR release in cell-free medium; assay type: physicochemical
Procedure, shortened: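 PYR measured colorimetrically: cell-free medium (R or nitrite-containing NR medium) mixed 1:1 with 0.01 M ferric nitrate in 0.1 N sulfuric acid and shaken 5–10 min at room temperature. Fe3+–PYR complex read by absorbance at 600 nm. Concentration taken from a linear sodium-PYR standard curve. Free PYR followed over 24 h (R medium) and 48 h (NR medium).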

[2] = test system: methicillin-sensitive S. aureus; assay: Antimicrobial spectrum MIC90, MSSA; assay type: cell-based; details: Staphylococcus aureus, 24 h
Mtb strain H37Rv = assay: microbe, parasite or virus in culture; assay type: cell-based, Mycobacterium tuberculosis; details: for MBC: Mycobacterium tuberculosis, H37RV
Mtb [3] = assay type: cell-based, Mycobacterium tuberculosis
BlaC = biological target: T1, BlaC (Mycobacterium tuberculosis, UniProt P9WKD3); assay type: biochemical; details: 100 μM compound, 1 μM BlaC, 10 min
T1 sequence (P9WKD3 35-307): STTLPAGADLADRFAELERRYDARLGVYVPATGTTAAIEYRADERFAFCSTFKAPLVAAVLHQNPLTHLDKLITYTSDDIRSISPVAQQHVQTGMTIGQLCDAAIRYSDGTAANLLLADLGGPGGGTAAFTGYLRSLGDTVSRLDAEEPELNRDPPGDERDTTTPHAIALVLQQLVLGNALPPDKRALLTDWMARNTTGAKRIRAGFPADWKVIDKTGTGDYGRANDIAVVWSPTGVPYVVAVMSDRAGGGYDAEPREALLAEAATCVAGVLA

Mtb [4] = details: 14-day exposure of hypoxic Mtb, plus clavulanate; cited from earlier work
[5] = test system: luxAB (luciferase) containing strain of Mtb H37Rv; assay type: cell-based, Mycobacterium tuberculosis; details: hypoxic conditions, control

O=C(O)CSc1cccc[n+]1[O-] [Compound 10, 2-(carboxymethylthio)pyridine-N-oxide]
PYR release in cell-free medium ([1]; Fe3+-PYR complex, absorbance at 600 nm): not released

[O-][n+]1ccccc1S [PYR, pyrithione]
MIC90 [2]: 25 µM (≈ 3.18 µg/mL)
potency relative to cephalosporin 1a (Mtb strain H37Rv): equipotent on a molar basis
MBC (Mtb strain H37Rv; read-out: MBC NR CARA): 1.25 µM (≈ 0.159 µg/mL)
MBC (Mtb strain H37Rv; read-out: MBC NR CARA + 25 μM Clav): 1.25 µM
MBC (Mtb strain H37Rv; read-out: MBC R CARA): 1.25 µM (≈ 0.159 µg/mL)
MBC (Mtb strain H37Rv; read-out: MBC R CARA + 25 μM Clav): 1.25 µM
reduction of CFU of R Mtb (Mtb [3]): > 5 orders of magnitude
time to reduce CFU of R Mtb by >5 orders of magnitude (Mtb [3]): ≤ 24 h
stability of free PYR in the medium used for NR conditions ([1]; NR medium): largely disappeared over 48 h
stability of free PYR in the medium used for R conditions ([1]; R medium): at least 24 h

CC(=O)OCC1=C(C(=O)O)N2C(=O)[C@@H](NC(=O)Cc3cccs3)[C@H]2SC1 [cephalothin]
UV-visible absorption spectrum after incubation with BlaC (BlaC): did not change

C[C@@H](O)[C@H]1C(=O)N2C(C(=O)O)=C(S[C@@H]3CN[C@H](C(=O)N(C)C)C3)[C@H](C)[C@H]12 [meropenem]
reduction in colony-forming units (CFUs) (Mtb [4]): ca. 1 order of magnitude

CO[C@H]1/C=C/O[C@@]2(C)Oc3c(C)c(O)c4c(O)c(c(/C=N/N5CCN(C)CC5)c(O)c4c3C2=O)NC(=O)/C(C)=C\C=C\[C@H](C)[C@H](O)[C@@H](C)[C@@H](O)[C@@H](C)[C@H](OC(C)=O)[C@@H]1C [rifampicin]
activity in LORA [5]: lost activity
